Results reported in ChEMBL document CHEMBL1122873, “Acetoxy-substituted 1,1,2-triphenylbut-1-enes with antiestrogenic and mammary tumor inhibiting properties” (1985).

Legend:
[1] = biological target: T1, Estrogen receptor (Mus musculus) (UniProt O08537+P19785); experiment: Estrogenic activity in immature mouse using Uterine weight test at 1 ug dose; assay type: functional
Procedure, shortened: (§1)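 Immature female NMRI mice (10–12 g, 20 days old at start, 10 per group) got the compound sc daily for 3 consecutive days in 0.1 mL olive oil. Uteri were removed 24 h after the last injection, fixed in Bouin's solution, dried and weighed. Uterine growth stimulation is the estrogenic read-out.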

[2] = biological target: T2, Estrogen receptor (Bos taurus) (UniProt Q9XSB5+P49884); experiment: Relative displacement of [3H]estradiol from calf uterine estrogen receptor; assay type: protein assay
Procedure, shortened: (§2)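 Calf uterine cytosol was incubated with 1×10⁻⁹ M [³H]estradiol and five or six competitor concentrations for 16 h at 4 °C. Dextran-coated charcoal removed unbound ligand (90 min, 4 °C), and supernatant radioactivity was counted. The 50% displacement concentration was read from a semilog plot. RBA = [E2]/[I] × 100.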

[3] = tested on: Mus musculus; experiment: In vivo inhibition of hormone-dependent MXT mammary tumor in BDF1 mouse at 8.0 mg/kg dose; assay type: functional
Procedure, shortened: (§3)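 Transplantable hormone-dependent MXT tumor pieces (1 per animal) were implanted in BDF1 mice, then randomized into groups of 10. Dosing was sc three times weekly (Mon/Wed/Fri) in olive oil (0.1 mL/mouse) from day 1 after transplantation for 6 weeks, at equimolar doses. Read-out is tumor weight T/C % versus solvent control (mean of 10); significance α ≤ 0.05.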

[4] = biological target: T1, Estrogen receptor (Mus musculus); experiment: In vivo uterotrophic effect in hormone-dependent MXT mammary tumor bearing BDF1 mice at 8.0 mg/kg dose; assay type: functional, organism-based; set-up: dose 8 mg/kg
Procedure, shortened: (§4)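 Uterotrophic effect was measured in the same MXT tumor-bearing BDF1 mice (groups of 10). They were dosed sc three times weekly in olive oil (0.1 mL/mouse) for 6 weeks from day 1 after transplantation. Read-out is T/C % of uterotrophic effect versus solvent control after 6 weeks (mean of 10); significance α ≤ 0.05.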

[5] = biological target: T1, Estrogen receptor (Mus musculus); experiment: Antiestrogenic activity in immature mouse Uterine weight test at 5 ug dose; assay type: functional
Procedure, shortened: (§5)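 Antiestrogenic read-out is inhibition of estrone-stimulated uterine growth, given as % inhibition. Immature female NMRI mice (10–12 g, 20 days old, 10 per group) received the compound sc daily for 3 days in 0.1 mL olive oil. Uteri were taken 24 h after the last dose, Bouin-fixed, dried and weighed.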

[6] = biological target: T1, Estrogen receptor (Mus musculus); experiment: Estrogenic activity in immature mouse using Uterine weight test at 5 ug dose; assay type: functional; procedure, shortened: as §1
[7] = biological target: T1, Estrogen receptor (Mus musculus); experiment: Estrogenic activity in immature mouse using Uterine weight test at 50 ug dose; assay type: functional; procedure, shortened: as §1
[8] = biological target: T1, Estrogen receptor (Mus musculus); experiment: Antiestrogenic activity in immature mouse Uterine weight test at 25 ug dose; assay type: functional; procedure, shortened: as §5
[9] = biological target: T1, Estrogen receptor (Mus musculus); experiment: Antiestrogenic activity in immature mouse Uterine weight test at 100 ug dose; assay type: functional; procedure, shortened: as §5
[10] = tested on: Mus musculus; experiment: In vivo inhibition of hormone-dependent MXT mammary tumor in BDF1 mouse at 11.3 mg/kg dose; assay type: functional; procedure, shortened: as §3
[11] = biological target: T1, Estrogen receptor (Mus musculus); experiment: Estrogenic activity in immature mouse using Uterine weight test at 0.5 ug dose; assay type: functional; procedure, shortened: as §1
[12] = biological target: T2, Estrogen receptor (Bos taurus); experiment: Tested in vitro for its binding affinity against Estrogen receptor; assay type: protein assay; procedure, shortened: as §2
[13] = biological target: T1, Estrogen receptor (Mus musculus); experiment: Antiestrogenic activity in immature mouse Uterine weight test at 25 ug dose
[14] = biological target: T1, Estrogen receptor (Mus musculus); experiment: Antiestrogenic activity in immature mouse Uterine weight test at 1 ug dose; assay type: functional; procedure, shortened: as §5
[15] = biological target: T1, Estrogen receptor (Mus musculus); experiment: Estrogenic activity in immature mouse using Uterine weight test at 250 ug dose; assay type: functional; procedure, shortened: as §1
[16] = biological target: T1, Estrogen receptor (Mus musculus); experiment: In vivo uterotrophic effect in hormone-dependent MXT mammary tumor bearing BDF1 mice at 12 mg/kg dose; assay type: functional, organism-based; set-up: dose 12 mg/kg; procedure, shortened: as §4
[17] = tested on: Mus musculus; experiment: In vivo inhibition of hormone-dependent MXT mammary tumor in BDF1 mouse at 12 mg/kg dose; assay type: functional; procedure, shortened: as §3
[18] = tested on: Mus musculus; experiment: In vivo inhibition of hormone-dependent MXT mammary tumor in BDF1 mouse at 5.4 mg/kg dose; assay type: functional; procedure, shortened: as §3
[19] = biological target: T1, Estrogen receptor (Mus musculus); experiment: Estrogenic activity in immature mouse using Uterine weight test at 25 ug dose; assay type: functional; procedure, shortened: as §1
[20] = biological target: T1, Estrogen receptor (Mus musculus); experiment: Estrogenic activity in immature mouse using Uterine weight test at 10 ug dose; assay type: functional; procedure, shortened: as §1

T1 sequence (O08537 whole entry, looked up): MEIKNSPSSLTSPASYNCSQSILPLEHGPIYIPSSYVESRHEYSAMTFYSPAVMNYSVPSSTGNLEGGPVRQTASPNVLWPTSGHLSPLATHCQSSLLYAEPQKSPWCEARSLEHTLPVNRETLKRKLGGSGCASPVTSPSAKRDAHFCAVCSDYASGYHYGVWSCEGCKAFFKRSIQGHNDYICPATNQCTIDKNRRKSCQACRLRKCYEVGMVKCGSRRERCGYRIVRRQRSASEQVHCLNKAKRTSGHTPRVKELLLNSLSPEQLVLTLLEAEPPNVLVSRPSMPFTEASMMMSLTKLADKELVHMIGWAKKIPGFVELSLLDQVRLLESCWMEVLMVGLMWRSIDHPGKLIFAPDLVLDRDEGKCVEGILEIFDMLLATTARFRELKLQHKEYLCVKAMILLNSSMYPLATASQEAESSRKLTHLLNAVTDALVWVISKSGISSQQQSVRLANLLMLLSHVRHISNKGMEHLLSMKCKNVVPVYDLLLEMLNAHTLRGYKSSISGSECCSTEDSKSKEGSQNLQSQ
T1 sequence (P19785 whole entry, looked up): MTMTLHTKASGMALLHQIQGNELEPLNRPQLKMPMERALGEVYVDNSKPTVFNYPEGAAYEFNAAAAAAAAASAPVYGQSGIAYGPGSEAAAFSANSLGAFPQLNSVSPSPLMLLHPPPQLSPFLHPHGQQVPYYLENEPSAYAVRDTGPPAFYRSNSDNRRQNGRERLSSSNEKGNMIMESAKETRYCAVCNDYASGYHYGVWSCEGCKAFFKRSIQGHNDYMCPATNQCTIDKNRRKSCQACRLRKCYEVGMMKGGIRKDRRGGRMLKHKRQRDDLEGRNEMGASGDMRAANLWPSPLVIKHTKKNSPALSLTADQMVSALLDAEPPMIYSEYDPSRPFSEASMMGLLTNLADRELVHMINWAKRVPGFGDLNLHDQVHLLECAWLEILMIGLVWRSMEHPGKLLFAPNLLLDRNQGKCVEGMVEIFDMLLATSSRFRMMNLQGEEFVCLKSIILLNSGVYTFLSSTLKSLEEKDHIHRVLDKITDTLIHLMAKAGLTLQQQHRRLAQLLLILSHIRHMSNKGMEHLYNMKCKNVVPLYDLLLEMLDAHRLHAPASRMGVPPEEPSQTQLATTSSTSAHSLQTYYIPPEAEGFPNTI

Structure (SMILES)	Estrogenic effect [1]	RBA [2] [%]	T/C [3] [%]	T/C [4] [%]	inhibition [5] [%]	Estrogenic effect [6]	Estrogenic effect [7]	inhibition [8] [%]	inhibition [9] [%]	further results
CC/C(=C(\c1ccccc1)c1cccc(OC(C)=O)c1)c1ccc(OC(C)=O)cc1	0	1.8	62	96	45	18	61	16	9	–
CC/C(=C(\c1ccccc1)c1ccc(OCCN(C)C)cc1)c1ccccc1.O=C(O)CC(O)(CC(=O)O)C(=O)O [TAMOXIFEN CITRATE]	–	–	–	–	–	–	–	–	–	T/C [10]: 4%
CC/C(=C(/c1ccccc1)c1ccc(OC(C)=O)cc1)c1cccc(OC(C)=O)c1	114	11.1	1	205	–	81	–	–	–	Estrogenic effect [11]: 124
CC/C(=C(\c1ccccc1)c1ccc(OC(C)=O)cc1)c1cccc(OC(C)=O)c1	–	–	7	193	0	94	–	0	–	relative binding affinity (RBA) [12]: 6.1; inhibition [13]: 0%
CC/C(=C(/c1ccccc1)c1cccc(OC(C)=O)c1)c1ccc(OC(C)=O)cc1	18	4.2	2	175	0	80	92	0	–	inhibition [14]: 12%
CC/C(=C(\c1ccc(OC(C)=O)cc1)c1cccc(OC(C)=O)c1)c1ccccc1	23	8.7	25	116	41	35	73	32	3	Estrogenic effect [15]: 85
CC/C(=C(/c1ccc(OC(C)=O)cc1)c1cccc(OC(C)=O)c1)c1ccccc1	8	3.5	–	–	28	15	66	33	9	T/C [16]: 110%; T/C [17]: 8%; Estrogenic effect [15]: 66
CC/C(=C(/CC)c1ccc(O)cc1)c1ccc(O)cc1 [DIETHYLSTILBESTROL]	–	–	–	–	–	–	–	–	–	T/C [18]: 3%
CCC(=C(c1ccc(OC(C)=O)cc1)c1ccc(OC(C)=O)cc1)c1ccccc1	37	–	7	110	0	72	–	–	–	Estrogenic effect [19]: 98; Estrogenic effect [20]: 85; inhibition [14]: 0%
